According to ChEMBL document CHEMBL1146203, “Acridone-based inhibitors of inosine 5'-monophosphate dehydrogenase: discovery and SAR leading to the identification of N-(2-(6-(4-ethylpiperazin-1-yl)pyridin-3-yl)propan-2-yl)-2- fluoro-9-oxo-9,10-dihydroacridine-3-carboxamide (BMS-566419)” (J Med Chem, 2007):
Calls of active or inactive are those of the source. No cut-off for these calls is given here.

Columns and labels:
CCRF-CEM = experiment: Inhibition of CEM cell proliferation; type: functional, cell-based; settings: Homo sapiens
How it was run: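 Human CEM T-lymphoblasts grown in RPMI 1640 with 10% heat-inactivated FBS and penicillin/streptomycin. Seeded at 3000 cells/well with 0.5% DMSO; compounds tested in triplicate from 10 µM top concentration in 3-fold dilutions.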

[1] = target: Inosine-5'-monophosphate dehydrogenase 2 (Homo sapiens, UniProt P12268); experiment: Inhibition of human IMPDH2
PBMC = experiment: Inhibition of T cell proliferation in PBMC cells; type: functional, cell-based; settings: Homo sapiens
How it was run: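 Human PBMCs isolated from heparinized whole blood by density gradient and plated at 5 × 10^4 cells/well in RPMI 1640 with 10% FBS. Stimulated with anti-CD3 OKT3 (200 ng/mL) plus soluble anti-CD28 (1 µg/mL). Compounds tested in triplicate from 3.3 µM in 3-fold dilutions with 0.5% DMSO for 72 h.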

Rattus norvegicus [2] = experiment: Efficacy against Freund's complete adjuvant-induced arthritis in Lewis rat assessed as inhibition of paw swelling at 15 mg/kg, po after 21 days; type: functional, organism-based; parameters: dose 15 mg/kg
How it was run: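 Adjuvant arthritis induced by subcutaneous Freund's complete adjuvant at the tail base in male Lewis rats. Oral dosing once daily for 21 days from day 0, vehicle 60% PEG400/40% 0.01 N HCl, 8 rats per group. Hind paw volume measured by plethysmometry at baseline and over three weeks; increase above baseline calculated; Student's t test against the vehicle group.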

Rattus norvegicus [3] = species on record: Rattus norvegicus; experiment: Gastrointestinal toxicity in Lewis rat adjuvant arthritis model; type: organism-based; settings: in vivo
How it was run: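 Lewis rats in the adjuvant arthritis setting were given escalating oral daily doses for up to 14 days. Animals were monitored for diarrhea and weight loss, with gross examination and histopathology (crypt cell necrosis) used to define the maximum tolerated dose for GI toxicity.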

[4] = Therapeutic index for gastrointestinal toxicity in Lewis rat adjuvant arthritis model; settings: read-out: TI
How it was run: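 GI therapeutic index in the rat adjuvant arthritis model, calculated as the ratio of exposure (AUC) at the maximum tolerated dose for GI toxicity to the AUC at the lowest efficacious dose.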

SMILES | IC50 (CCRF-CEM) [nM] | IC50 [1] [nM] | IC50 (PBMC) [nM] | Activity (Rattus norvegicus [2]) | Activity (Rattus norvegicus [3]) | selectivity ratio [4]
Cc1cc(C(C)(C)NC(=O)c2cc3[nH]c4ccccc4c(=O)c3cc2F)cnc1N1CCOCC1 | 870 | 11 | 270 |  |  | 
CC(C)(NC(=O)c1cc2[nH]c3ccccc3c(=O)c2cc1F)c1cnc2c(c1)OCCN2 | 920 | 17 | 320 |  |  | 
CC(C)(NC(=O)c1cc2[nH]c3ccccc3c(=O)c2cc1F)c1ccccc1 | 830 | 11 | 220 |  |  | 
CC(C)(NC(=O)c1cc2[nH]c3ccccc3c(=O)c2cc1F)c1cccnc1 | 420 | 11 | 140 |  |  | 
CC(C)(NC(=O)c1cc2[nH]c3ccccc3c(=O)c2cc1F)c1ccccn1 | 1000 | 29 |  |  |  | 
COc1c(C)c2c(c(O)c1C/C=C(\C)CCC(=O)OCCN1CCOCC1)C(=O)OC2 [MYCOPHENOLATE MOFETIL] |  |  |  | Active | Active | 6.9
CC(C)(NC(=O)c1cc2[nH]c3ccccc3c(=O)c2cc1F)c1ccc(N2CCOCC2)nc1 | 660 | 20 | 210 |  |  | 
CC(C)(NC(=O)c1ccc2c(=O)c3ccccc3[nH]c2c1)c1ccccc1 |  | 19 | 730 |  |  | 
COc1c(C)c2c(c(O)c1C/C=C(\C)CCC(=O)O)C(=O)OC2 [MYCOPHENOLIC ACID] |  |  | 130 |  |  | 
CC(C)(NC(=O)c1ccc2c(=O)c3ccccc3[nH]c2c1)c1cccnc1 | 2200 | 42 | 590 |  |  | 
CN(C)S(=O)(=O)c1cccc(C(C)(C)NC(=O)c2cc3[nH]c4ccccc4c(=O)c3cc2F)c1 | 380 | 7.9 | 130 |  |  | 
CN(C)S(=O)(=O)c1ccc(C(C)(C)NC(=O)c2cc3[nH]c4ccccc4c(=O)c3cc2F)cc1 | 660 | 10 | 200 |  |  | 
C[C@@H](NC(=O)c1ccc2c(=O)c3ccccc3[nH]c2c1)c1ccccc1 |  | 95 |  |  |  | 
